Results: ChEMBL document CHEMBL4513216, “Probing the Open Global Health Chemical Diversity Library for Multistage-Active Starting Points for Next-Generation Antimalarials” (ACS Infect Dis, 2020)

Test: Toxicity liver stage against HepG2, at 10uM
Format: cell-based
Design: test concentration 10 uM, cell line HepG2-A16-CD81EGFP
Details: human, HepG2-A16-CD81EGFP cells; read-out: INHIBITION
Method in brief: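 Uninfected HepG2-A16-CD81EGFP cells, 3 × 10^3 per well, 1536-well, plated on prespotted compound at 10 μM final, parasite-free screening media added to match infected plates; puromycin 10 μM positive, DMSO 0.5% negative; run in parallel with 48 h PbLuc assay at 37 °C, 5% CO2; viability by CellTiter-Glo luminescence, normalized to controls.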

SMILES	cytotoxicity at 10 µM [%]
COc1ccc(CC(C)Nc2cccc(SC)c2)cc1 (configuration not stated)	11.6
CC(=O)c1ccc(C(=O)NCCCOC(C)c2ccccc2)s1 (configuration not stated)	-14.1
COc1ccc(-c2n[nH]c(C)c2CC(=O)NCCN2CCOCC2)cc1	-13.4
CCCc1cc(=O)n(CC(=O)NC(C)C)c(-n2nc(C)cc2C)n1	2.74
O=c1c(S(=O)(=O)N2CCCC2)cccn1Cc1ccccc1Cl	2.96
Cc1nc(NC2CC2)c2c(n1)c(C)nn2C	-3.79
CCCC(C)(O)c1cc(C(N)=O)no1 (configuration not stated)	-5.4
CCN(CC)C(=O)c1ccn(COc2ccccc2)n1	-0.911
Cc1ccc(-c2cc(N)c(=O)n(C(C)C(=O)NC(C)C)n2)o1 (configuration not stated)	-6.69
CN1CCN(CC2(O)CCCN(S(=O)(=O)c3cn[nH]c3)CC2)CC1 (configuration not stated)	2.25
CN(C)S(=O)(=O)N1CCC(c2ccnc(Nc3ccccn3)n2)C1 (configuration not stated)	3.25
Cc1nccnc1C1CCN(C(=O)C(C)C)CC1	3.25
CC(C)N1CCOC(c2cc(CCO)[nH]n2)C1 (configuration not stated)	1.47
O=C(c1n[nH]c(=O)c2ccccc12)N1CCC(O)(CN2CCOCC2)C1 (configuration not stated)	-1.39
Cn1nccc1C(=O)N1Cc2ccccc2OC2(CCOCC2)C1	-24.7
CC(=O)N1CCN(c2cc(C3CN(C(C)=O)CCO3)nc(C)n2)CC1 (configuration not stated)	-22.8
COc1ccc(-c2cccc(CC3(C(=O)O)CCOCC3)c2)cc1	-34.3
NC(=O)C1(CCCc2ccccn2)CCCN(Cc2ncc[nH]2)C1 (configuration not stated)	-0.00173
CNC(=O)c1ccc(C2CN(C(=O)c3cnn(C)c3)CCO2)nc1 (configuration not stated)	-24.2
O=C(Cn1cccnc1=O)NC(Cc1ccsc1)c1nccs1 (configuration not stated)	-4.44
Cc1n[nH]c(C)c1NC(=O)CCc1cccc(C2CCCN(C)C2)n1 (configuration not stated)	-6.19
O=C(C1CCC1)N1CCCC(c2cccc(-n3ccnc3)n2)C1 (configuration not stated)	-1.28
CCN1CCN(Cc2c(-c3ccco3)[nH]c3ncccc23)CC1	-5.91

SMILES	cytotoxicity at 10 µM [%]
Cc1ncsc1-c1nnc(C2CCN(Cc3ccccc3Cl)CC2)o1	-6.86
CN1CCC2(CC1)Cc1ccccc1CN(C(=O)CN)C2	-1.63
COc1ccc(SC(C)C(=O)N2CCC(NC(=O)C3CC3)CC2)cc1 (configuration not stated)	-9.11
Cc1ccc2c(c1C)OCC2NCc1cccc(C#N)c1 (configuration not stated)	9.91
O=C(NCCO)Nc1c(F)cccc1Oc1ccccc1	1.36
COc1ncccc1CNC(=O)N1CCC(CN2CCOCC2)CC1	-39.2
CC(=O)NCCC(=O)NC(C)c1sc(-c2ccccc2F)nc1C (configuration not stated)	7.92
COc1c(NS(=O)(=O)c2ccc(F)c(C)c2)c(C)nn1C	-6.33
COC(=O)CC(NC(=O)c1cc(OC)c2c(c1)OCCO2)c1cccs1 (configuration not stated)	2.01
CCS(=O)(=O)N1CCC(Nc2c(Cl)cccc2C#N)CC1	-0.85
Cc1c(NC(C)C(C)C)cccc1C(=O)NCc1cnn(C)c1 (configuration not stated)	27
Cc1cc(NCc2csc(C)n2)no1	9.48
NCC1(c2cccc(C(F)(F)F)c2)CC1	-11.2
COc1ccccc1OCC(=O)NS(=O)(=O)c1ccc(Cl)cc1F	2.28
CCCn1nc2c(cc1=O)CN(C(C)C(=O)Nc1nccs1)CC2 (configuration not stated)	-1.99
CC(C)C1CN(C(=O)c2cccs2)CCS1 (configuration not stated)	1.24
CCCC(=O)N(CC)C(c1cccnc1)c1ccc2c(c1)CCO2 (configuration not stated)	0.217
CCN(Cc1cccc(-c2ccncc2)c1)S(C)(=O)=O	-14
CCN(Cc1ccco1)C(=O)NCC(c1cccs1)N(C)C (configuration not stated)	16.3
COCCOc1ccccc1C(=O)Nc1c(C)cnn1CC1CC1	1.13
COc1ccc2c(OCC(=O)NC(C)(C)C)ccnc2c1	-2.04
COCC(O)CN(C)C(=O)NCc1ccc(S(C)(=O)=O)cc1 (configuration not stated)	1.72
CCC(C)(C)NC(=O)Cn1nnc(CN(C)C(=O)c2ccccc2)n1	9.74

SMILES	cytotoxicity at 10 µM [%]
CNC(=O)c1cc(C)ccc1NCc1cn2cc(C)ccc2n1	8.45
O=C(NCCCN1CCN(c2ncccn2)CC1)NCC1CCCO1 (configuration not stated)	-43.1
COc1ccc(NC(C)C(=O)N2CCN(c3ncccn3)CC2)cn1 (configuration not stated)	-4.71
CC(C)NC(=O)N1CCC2(CC1)Cc1ccccc1CNC2=O	1.33
Cc1nc([C@@H]2C[C@H]3CN(Cc4ccc5c(c4)OCO5)C[C@H]3O2)no1	-115
CO[C@@H]1CC[C@H]2[C@H]1OCCN2C(=O)COc1ccc(F)cc1	4.42
O=C1CN(CC2CC2)Cc2nc(NCc3ccccc3)sc21	-12.3
CCNC(=O)[C@@H]1C[C@@H](NC(=O)CSC)CN1Cc1ccncc1	-1.87
COc1ccc(C(=O)NC2CC2)c(OC2CCN(C3CCC3)CC2)c1	0.542
CCn1ccnc1C1CCN(C(=O)Nc2ccc(OC)cc2)CC1	-1.77
COC[C@]1(O)CCN(C2CCN(c3ccc(Cl)cc3)CC2)CC1(C)C	-0.75
CNc1nccc(-c2cn(C)nc2C)n1	-6.59
CC(C)N(Cc1nc(-c2cccs2)no1)CC1CCC(=O)N1 (configuration not stated)	-0.475
Cc1ccc(CN2CCN(C(=O)CCc3nc(Cl)n[nH]3)CC2=O)cc1	-0.903
O=C(N1CCOCC1)N1CCC(Nc2ccncn2)CC1	-57
Cc1cc(C)n(CC(C)Nc2ncnc3c2CCNC3)n1 (configuration not stated)	3.37
CSCC(=O)N1CCCC(CCC(=O)N(C)CCc2ccccn2)C1 (configuration not stated)	-3.09
O=C1[C@@H]2CN(c3ncnc4sccc34)C[C@]2(C(=O)O)CN1CC1CC1	0.977
Cn1cc(CN2CCC[C@]3(C(=O)O)CN(c4cnccn4)CC[C@@H]23)cn1	-0.226
CCn1cc(CN2CCCCC2CCn2ccnc2C)cc1C#N (configuration not stated)	-3.09
CCc1nccn1CCC(=O)N1CCCC1c1ccc(F)cc1 (configuration not stated)	1.58
Cc1ccc(NC(=O)[C@@H]2C[C@H](C(=O)O)CN(Cc3sccc3C)C2)cn1	11
Cc1ncsc1C(=O)N1CCCC(CO)(CC2CC2)C1 (configuration not stated)	-1.5

SMILES	cytotoxicity at 10 µM [%]
CCc1ccc(C2c3nc[nH]c3CCN2Cc2nccn2CC)nc1 (configuration not stated)	-0.123
CN(CCO)Cc1nnc(C2CCN(C(=O)c3ccccn3)CC2)n1C	0.5
CC(C)=CCC1(CO)CCCN(Cc2cnc(N3CCOCC3)nc2)C1 (configuration not stated)	-2.6
O=C(c1ncc(F)cc1F)N1CCC(c2ncc[nH]2)CC1	-3.73
O=C(Cc1n[nH]c(-c2cncc(Br)c2)n1)NCc1ccncc1	-6.3
CCCN1CCN(C(=O)Cc2cccnc2)[C@H]2CS(=O)(=O)C[C@H]21	-8.26
O=C(C1CCC1)N1CC[C@]2(O)CCN(Cc3ncccn3)C[C@@H]2C1	3.97
CCC(NC1CSCCSC1)c1ccc(S(C)(=O)=O)cc1 (configuration not stated)	-8.06
COCCN(C)CC(=O)N1CCCC2(CCC(=O)N(CC3CC3)C2)C1 (configuration not stated)	0.502
COCc1noc(Cn2ccc3ncccc3c2=O)n1	1.56
CNCc1cc(F)ccc1Oc1ccc(F)cc1	-1
COC(=O)C(NC(=O)C1CCCC1)c1cc(F)ccc1F (configuration not stated)	5.67
Cc1noc(C)c1C(=O)NCCSCc1cccs1	-4.89
Cc1nccc(C(=O)N2CCCN(Cc3nccn3C(C)C)CC2)n1	-10.2
Cc1nc(C)n(CC2CCCN2CC(=O)Nc2c(C)n[nH]c2C)n1 (configuration not stated)	-7.66
COc1ccc(C(=O)Nc2cnn(CCN3CCOCC3)c2)c(O)c1	-3.92
Cc1nc(C)n(CC2CCCN2Cc2nc(-c3ccco3)no2)n1 (configuration not stated)	-4.39
CCN(Cc1nc2c(cnn2C)c(=O)[nH]1)c1ccc(F)cc1	-1.67
COc1ccc(COCC(O)CNC(=O)c2ccncc2)cc1 (configuration not stated)	-5.31
Cc1ccc(C)c(C(=O)N2CCN(C(=O)Cc3ccccn3)CC2)c1	-15.1
COc1cccc(CNCc2ccc(NC(=O)NC(C)C)cc2)c1	-11.1
Cc1ccc(CNC(=O)Cc2c(C)nc3c(c2C)c(=O)[nH]n3C)cc1	-8.6
CCc1nnsc1C(=O)N1CCCN(Cc2ccc(C)cc2)CC1	-4.28

SMILES	cytotoxicity at 10 µM [%]
Cc1cc(C)c(CNC(=O)NCC(c2ccccc2)N(C)C)c(=O)[nH]1 (configuration not stated)	-3.19
CN(C)S(=O)(=O)c1ccc(CN2CCCC2c2ccc[nH]2)o1 (configuration not stated)	-4.03
Cc1nn(CC(C)C)c(N(C)C)c1CNCc1cccc2c1OCO2	-10.2
Cc1ccc(NC(=O)C2CSCN2C(=O)c2cnn(C)c2)c(C)c1 (configuration not stated)	-3.97
Cc1ccc(CNC(=O)N2CCN(Cc3ccsc3)CC2)n1C	9.58
CN1CCC(C(=O)NCc2nncn2-c2ccccc2)CC1=O (configuration not stated)	-4.32
CC1CN(C(=O)CN(Cc2ccco2)C2CC2)CCO1 (configuration not stated)	3.97
CCc1nc(CN2CCCC(NCc3cc(C)no3)C2)no1 (configuration not stated)	1.59
Cc1nc(N)c2ccc(C3CCCCN3)nc2n1 (configuration not stated)	-0.05
COCC1CC2(CCN(c3cccc(C)n3)CC2)CN1C(C)C (configuration not stated)	-109
CN1C(=O)CC(c2ccncc2)C12CCN(c1ncccn1)CC2 (configuration not stated)	-108
O=C(C1CCCO1)N1CCCC2(CCN(c3cccnc3)CC2)C1 (configuration not stated)	2.68
COCCN1CCOCC2(CCN(c3cnccn3)CC2)C1	-87.4
CCCN1CCC(c2nc3ccc(C)cn3n2)CC1	-118
COc1ccc(-c2ccnc(C3CCNCC3)c2)cc1	-41.4
O=C(NC1CC(F)(F)C1)[C@]12COC[C@H]1CN(Cc1cccnc1)C2	-109
c1cnc(N2CCC3(CN(CC4CCOC4)C3)C2)nc1 (configuration not stated)	-5.77
Cn1cc(-c2ncc3c(c2C(=O)O)CCN(Cc2ccccn2)C3)cn1	-107
O=C(NCc1ccccn1)[C@@H]1COC[C@H]2CN(C3CCOCC3)C[C@H]21	2.52
CN1CCN(Cc2cccnc2)C(=O)C12CCN(CC1CCOC1)CC2 (configuration not stated)	-106
